According to ChEMBL document CHEMBL3779876, “Synthesis and biological evaluation of novel 2,3-dihydrochromeno[3,4-d]imidazol-4(1H)-one derivatives as potent anticancer cell proliferation and migration agents” (Eur J Med Chem, 2016):
Calls of active or inactive are those of the source. The rule behind the calls is not given here.

Tests used:
[1] = Growth inhibition of human U87MG cells assessed as cell viability after 72 hrs by MTT assay; type: functional, cell-based, U-87MG ATCC; details: U-87 MG
How it was run: (§1)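 Cells were grown in DMEM or RPMI with 10% FBS and 1% penicillin/streptomycin at 37 °C, 5% CO2. They were seeded at 2000–3000 cells, rested 24 h, then exposed to a range of concentrations for 72 h. MTT (5 mg/mL stock) was added for 2–4 h at 37 °C and formazan dissolved in DMSO. A570 was read and IC50 calculated; triplicate wells, three separate experiments.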

[2] = Growth inhibition of human PC3 cells assessed as cell viability after 72 hrs by MTT assay; type: functional, cell-based; details: PC-3, 72 h; how it was run: as §1
[3] = Growth inhibition of human HCT116 cells assessed as cell viability after 72 hrs by MTT assay; type: functional, cell-based; details: HCT-116, 72 h; how it was run: as §1
MCF7 [4] = test: Growth inhibition of human MCF7 cells assessed as cell viability after 72 hrs by MTT assay; type: functional, cell-based; details: MCF7, 72 h; how it was run: as §1
[5] = Growth inhibition of human SW620 cells assessed as cell viability after 72 hrs by MTT assay; type: functional, cell-based; details: SW-620, 72 h; how it was run: as §1
CT26 = test: Growth inhibition of mouse CT26 cells assessed as cell viability after 72 hrs by MTT assay; type: functional, cell-based; details: CT26, 72 h; how it was run: as §1
A549 = test: Growth inhibition of human A549 cells assessed as cell viability after 72 hrs by MTT assay; type: functional, cell-based; details: A549, 72 h; how it was run: as §1
[6] = Growth inhibition of human LO2 cells assessed as cell viability after 72 hrs by MTT assay; type: cell-based; details: L02, 72 h; how it was run: as §1
HCT-116 [7] = test: Inhibition of colony formation in human HCT116 cells at 0.3125 to 2.5 uM after 20 days by crystal violet staining based microscopic analysis; type: functional, cell-based
How it was run: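 HCT116 cells were plated at 500 per well, left overnight at 37 °C, then treated with fresh compound-containing medium. Colonies were washed with cold PBS, fixed in 4% paraformaldehyde and stained with 0.5% crystal violet for 15 min. Colonies over 50 cells were counted by microscope and expressed as % of control; three independent experiments.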

[8] = Cell cycle arrest in human SW620 cells assessed as accumulation at G0/G1 phase at 0.3125 uM after 24 hrs by propidium iodide staining based flow cytometry (reference value: 38.47%); type: functional; details: SW-620
[9] = Cell cycle arrest in human SW620 cells assessed as accumulation at G0/G1 phase at 0.625 uM after 24 hrs by propidium iodide staining based flow cytometry (reference value: 38.47%); type: functional; details: SW-620
[10] = Cell cycle arrest in human SW620 cells assessed as accumulation at G0/G1 phase at 1.25 uM after 24 hrs by propidium iodide staining based flow cytometry (reference value: 38.47%); type: functional; details: SW-620
[11] = Cell cycle arrest in human SW620 cells assessed as accumulation at G0/G1 phase at 2.5 uM after 24 hrs by propidium iodide staining based flow cytometry (reference value: 38.47%); type: functional; details: SW-620
[12] = Cell cycle arrest in human SW620 cells assessed as accumulation at G0/G1 phase at 5 uM after 24 hrs by propidium iodide staining based flow cytometry (reference value: 38.47%); type: functional; details: SW-620
[13] = Cell cycle arrest in human SW620 cells assessed as accumulation at G2/M phase at 0.3125 uM after 24 hrs by propidium iodide staining based flow cytometry (reference value: 22.88%); type: functional; details: SW-620
[14] = Cell cycle arrest in human SW620 cells assessed as accumulation at G2/M phase at 0.625 uM after 24 hrs by propidium iodide staining based flow cytometry (reference value: 22.88%); type: functional; details: SW-620
[15] = Cell cycle arrest in human SW620 cells assessed as accumulation at G2/M phase at 1.25 uM after 24 hrs by propidium iodide staining based flow cytometry (reference value: 22.88%); type: functional; details: SW-620
[16] = Cell cycle arrest in human SW620 cells assessed as accumulation at G2/M phase at 2.5 uM after 24 hrs by propidium iodide staining based flow cytometry (reference value: 22.88%); type: functional; details: SW-620
[17] = Cell cycle arrest in human SW620 cells assessed as accumulation at G2/M phase at 5 uM after 24 hrs by propidium iodide staining based flow cytometry (reference value: 22.88%); type: functional; details: SW-620
[18] = Cell cycle arrest in human SW620 cells assessed as accumulation at S phase at 0.3125 uM after 24 hrs by propidium iodide staining based flow cytometry (reference value: 38.65%); type: functional; details: SW-620
[19] = Cell cycle arrest in human SW620 cells assessed as accumulation at S phase at 0.625 uM after 24 hrs by propidium iodide staining based flow cytometry (reference value: 38.65%); type: functional; details: SW-620
[20] = Cell cycle arrest in human SW620 cells assessed as accumulation at S phase at 1.25 uM after 24 hrs by propidium iodide staining based flow cytometry (reference value: 38.65%); type: functional; details: SW-620
[21] = Cell cycle arrest in human SW620 cells assessed as accumulation at S phase at 2.5 uM after 24 hrs by propidium iodide staining based flow cytometry (reference value: 38.65%); type: functional; details: SW-620
[22] = Cell cycle arrest in human SW620 cells assessed as accumulation at S phase at 5 uM after 24 hrs by propidium iodide staining based flow cytometry (reference value: 38.65%); type: functional; details: SW-620
[23] = Cell cycle arrest in human SW620 cells assessed as accumulation at G0/G1 phase after 24 hrs by propidium iodide staining based flow cytometry; type: functional; details: SW-620
SW-620 [24] = test: Induction of apoptosis in human SW620 cells assessed as early apoptotic cells at 0.3125 uM after 24 hrs by Annexin V-FITC/propidium iodide staining based flow cytometry (reference value: 2.81%); type: functional
SW-620 [25] = test: Induction of apoptosis in human SW620 cells assessed as early apoptotic cells at 0.625 uM after 24 hrs by Annexin V-FITC/propidium iodide staining based flow cytometry (reference value: 2.81%); type: functional
SW-620 [26] = test: Induction of apoptosis in human SW620 cells assessed as early apoptotic cells at 1.25 uM after 24 hrs by Annexin V-FITC/propidium iodide staining based flow cytometry (reference value: 2.81%); type: functional
SW-620 [27] = test: Induction of apoptosis in human SW620 cells assessed as early apoptotic cells at 2.5 uM after 24 hrs by Annexin V-FITC/propidium iodide staining based flow cytometry (reference value: 2.81%); type: functional
SW-620 [28] = test: Induction of apoptosis in human SW620 cells assessed as early apoptotic cells at 5 uM after 24 hrs by Annexin V-FITC/propidium iodide staining based flow cytometry (reference value: 2.81%); type: functional
SW-620 [29] = test: Induction of apoptosis in human SW620 cells assessed as late apoptotic cells at 0.3125 uM after 24 hrs by Annexin V-FITC/propidium iodide staining based flow cytometry (reference value: 1.02%); type: functional
SW-620 [30] = test: Induction of apoptosis in human SW620 cells assessed as late apoptotic cells at 0.625 uM after 24 hrs by Annexin V-FITC/propidium iodide staining based flow cytometry (reference value: 1.02%); type: functional
SW-620 [31] = test: Induction of apoptosis in human SW620 cells assessed as late apoptotic cells at 1.25 uM after 24 hrs by Annexin V-FITC/propidium iodide staining based flow cytometry (reference value: 1.02%); type: functional
SW-620 [32] = test: Induction of apoptosis in human SW620 cells assessed as late apoptotic cells at 2.5 uM after 24 hrs by Annexin V-FITC/propidium iodide staining based flow cytometry (reference value: 1.02%); type: functional
SW-620 [33] = test: Induction of apoptosis in human SW620 cells assessed as late apoptotic cells at 5 uM after 24 hrs by Annexin V-FITC/propidium iodide staining based flow cytometry (reference value: 1.02%); type: functional
SW-620 [34] = test: Induction of apoptosis in human SW620 cells after 24 hrs by Annexin V-FITC/propidium iodide staining based flow cytometry; type: functional, cell-based
MCF7 [35] = test: Inhibition of cell migration in human MCF7 cells at 5 uM after 24 hrs by wound healing assay; type: functional, cell-based
How it was run: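 MCF-7 monolayers at 80–90% confluence were scratched with a sterile pipette tip. Fresh medium with 10% FBS and compound was added. Wounds were photographed at 0, 12 and 24 h at 37 °C.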

[36] = Antitumor activity against human HCT116 cells xenografted in Balb/c athymic nude mouse assessed as tumor growth inhibition at 80 mg/kg, ip once in 2 days for 24 days measured every 2 days during compound treatment relative to control; type: functional; details: HCT-116, ip, read-out: TGI
How it was run: (§2)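 Female BALB/c athymic nude mice, 7 weeks old, received 1×10^7 HCT116 cells s.c. in the right flank. After one week, at about 100 mm³ mean tumour volume, mice were randomised to three groups of 8. Groups got vehicle, 40 or 80 mg/kg i.p. once every two days for 24 days. Tumour size and body weight were measured every two days. Volume = L×W²×0.5; inhibition was taken from mean volume change versus vehicle.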

HCT-116 [37] = test: Antitumor activity against human HCT116 cells xenografted in ip dosed Balb/c athymic nude mouse assessed as tumor growth inhibition administered once in 2 days for 24 days measured every 2 days during compound treatment; type: functional, organism-based; how it was run: as §2
Mus musculus = test: Toxicity in Balb/c athymic nude mouse xenografted with human HCT116 cells assessed as body weight loss at 40 to 80 mg/kg, ip once in 2 days for 24 days measured every 2 days during compound treatment; type: organism-based, HCT-116; details: in vivo; how it was run: as §2

N#CCc1ccc(-n2c(=O)[nH]c3c(=O)oc4ccc(-c5cccc(NS(=O)(=O)c6ccc(F)cc6)c5)cc4c32)cc1
IC50 [1]: > 40 µM
IC50 [2]: > 40 µM
IC50 [3]: > 40 µM

Cc1ccccc1-n1c(=O)[nH]c2c(=O)oc3ccc(-c4cnc5ccccc5c4)cc3c21
IC50 [1]: > 40 µM
IC50 [2]: > 40 µM
IC50 [3]: > 40 µM

N#CCc1ccc(-n2c(=O)[nH]c3c(=O)oc4ccc(-c5cnc6ccccc6c5)cc4c32)cc1
IC50 [1]: 34.9 µM
IC50 [2]: 30.2 µM
IC50 [3]: 28.4 µM

Cc1ccccc1-c1ccc2oc(=O)c3[nH]c(=O)n(-c4ccccc4)c3c2c1
IC50 [1]: > 40 µM

CN1c2c(c3cc(-c4cnc5ccccc5c4)ccc3oc2=O)N(c2ccc(C(C)(C)C#N)cc2)C1(C)OC(C)(C)C (stereo not given)
IC50 [1]: > 31 µM
IC50 [2]: 18 µM
IC50 [3]: 1.4 µM
IC50 (MCF7 [4]): 1.7 µM
IC50 [5]: 3.55 µM
IC50 (CT26): 3.5 µM
IC50 (A549): 9.5 µM
IC50 [6]: 37 µM
inhibition (HCT-116 [7]): Active
Activity [8]: 38.8%
Activity [9]: 40.3%
Activity [10]: 43%
Activity [11]: 47.5%
Activity [12]: 60%
Activity [13]: 26%
Activity [14]: 22.8%
Activity [15]: 20.5%
Activity [16]: 15.3%
Activity [17]: 9.68%
Activity [18]: 35.2%
Activity [19]: 36.9%
Activity [20]: 36.6%
Activity [21]: 37.2%
Activity [22]: 30.3%
Activity [23]: Dose-dependent effect
Activity (SW-620 [24]): 6.75%
Activity (SW-620 [25]): 8.59%
Activity (SW-620 [26]): 16.76%
Activity (SW-620 [27]): 16.78%
Activity (SW-620 [28]): 31.33%
Activity (SW-620 [29]): 8.96%
Activity (SW-620 [30]): 9.09%
Activity (SW-620 [31]): 8.43%
Activity (SW-620 [32]): 9.44%
Activity (SW-620 [33]): 11.57%
Activity (SW-620 [34]): Dose-dependent effect
inhibition (MCF7 [35]): Active
inhibition in vivo at 80 mg/kg [36]: 53%
TGI (HCT-116 [37]): Dose-dependent effect
Activity (Mus musculus): Non-toxic

N#CCc1ccc(-n2c(=O)[nH]c3c(=O)oc4ccc(-c5ccc(O)cc5)cc4c32)cc1
IC50 [1]: 29.6 µM
IC50 [2]: 30.6 µM
IC50 [3]: 30.1 µM

N#CCc1ccc(-n2c(=O)[nH]c3c(=O)oc4ccc(-c5ccncc5)cc4c32)cc1
IC50 [1]: 36.4 µM
IC50 [2]: 37.1 µM
IC50 [3]: 37.2 µM

COc1ccc(-n2c(=O)[nH]c3c(=O)oc4ccc(-c5cccnc5)cc4c32)cc1
IC50 [1]: > 40 µM
IC50 [2]: > 40 µM
IC50 [3]: > 40 µM

N#CCc1ccc(-n2c(=O)[nH]c3c(=O)oc4ccc(-c5cccnc5)cc4c32)cc1
IC50 [1]: > 40 µM
IC50 [2]: > 40 µM
IC50 [3]: 29.4 µM

O=c1oc2ccc(-c3ccccc3)cc2c2c1[nH]c(=O)n2-c1ccccc1
IC50 [1]: > 40 µM
IC50 [2]: > 40 µM

COc1ccc(-n2c(=O)[nH]c3c(=O)oc4ccc(-c5cnc6ccccc6c5)cc4c32)cc1
IC50 [1]: > 40 µM
IC50 [2]: > 40 µM
IC50 [3]: > 40 µM

N#CCc1ccc(-n2c(=O)[nH]c3c(=O)oc4ccc(-c5cccc(N)c5)cc4c32)cc1
IC50 [1]: > 40 µM
IC50 [2]: 36.5 µM

O=c1oc2ccc(-c3ccc(O)cc3)cc2c2c1[nH]c(=O)n2-c1ccccc1
IC50 [1]: > 40 µM
